Results on 2 compounds are retold here after ChEMBL document CHEMBL1212911, “Identification of potent and selective amidobipyridyl inhibitors of protein kinase D” (J Med Chem, 2010).

A word on the IC50: it is the concentration that inhibits the measured activity by half. A lower IC50 goes with greater potency in that assay. Broadly, the EC50 is the concentration at which the effect is half-maximal. The inhibition is the drop in the measured response relative to a control, in per cent. The AUC(0-t) is exposure summed from dosing to a finite time, without extrapolation to infinity. Read a high AUC(0-t) as more exposure. By half-life is commonly meant the time needed for the level to fall by half in the phase considered. Higher therefore signals slow decline.

The test system of data set [1] is Caco-2. Briefly: Ratio of permeability from basolateral to apical side to apical to basolateral side in human Caco-2 cells. The class given is ADME, cell-based.
Data set [2] addresses T1, Serine/threonine-protein kinase D2 (Homo sapiens, UniProt Q9BZL6).
T1 sequence (Q9BZL6 whole entry): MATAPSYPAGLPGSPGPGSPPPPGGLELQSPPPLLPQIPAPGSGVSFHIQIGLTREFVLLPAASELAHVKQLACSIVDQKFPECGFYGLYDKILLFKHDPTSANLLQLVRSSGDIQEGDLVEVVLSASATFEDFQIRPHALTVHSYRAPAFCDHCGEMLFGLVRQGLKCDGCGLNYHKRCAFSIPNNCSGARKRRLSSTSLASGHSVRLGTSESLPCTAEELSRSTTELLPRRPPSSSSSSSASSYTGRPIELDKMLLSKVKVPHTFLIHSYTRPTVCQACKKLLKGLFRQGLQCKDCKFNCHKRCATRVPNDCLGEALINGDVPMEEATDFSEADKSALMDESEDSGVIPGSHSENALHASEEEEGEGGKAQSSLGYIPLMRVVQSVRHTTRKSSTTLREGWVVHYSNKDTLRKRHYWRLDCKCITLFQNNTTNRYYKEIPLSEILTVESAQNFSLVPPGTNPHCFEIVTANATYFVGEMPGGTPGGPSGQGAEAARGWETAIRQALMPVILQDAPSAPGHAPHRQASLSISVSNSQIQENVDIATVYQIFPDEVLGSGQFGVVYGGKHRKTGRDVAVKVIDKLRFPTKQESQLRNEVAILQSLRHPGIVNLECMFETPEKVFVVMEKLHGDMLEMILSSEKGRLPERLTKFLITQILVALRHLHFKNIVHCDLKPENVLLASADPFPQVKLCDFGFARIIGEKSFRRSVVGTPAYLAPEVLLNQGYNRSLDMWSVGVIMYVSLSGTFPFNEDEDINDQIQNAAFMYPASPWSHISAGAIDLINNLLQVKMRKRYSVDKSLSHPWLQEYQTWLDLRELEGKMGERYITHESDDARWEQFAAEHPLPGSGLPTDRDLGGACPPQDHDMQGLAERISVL
Briefly: Inhibition of PKD2 by TR-FRET assay. On the technique in general: TR-FRET usually uses a lanthanide donor and a delayed reading to cut background.

Data set [3] has as its target T2, Serine/threonine-protein kinase D1 (Homo sapiens, UniProt Q15139).
T2 sequence (Q15139 whole entry): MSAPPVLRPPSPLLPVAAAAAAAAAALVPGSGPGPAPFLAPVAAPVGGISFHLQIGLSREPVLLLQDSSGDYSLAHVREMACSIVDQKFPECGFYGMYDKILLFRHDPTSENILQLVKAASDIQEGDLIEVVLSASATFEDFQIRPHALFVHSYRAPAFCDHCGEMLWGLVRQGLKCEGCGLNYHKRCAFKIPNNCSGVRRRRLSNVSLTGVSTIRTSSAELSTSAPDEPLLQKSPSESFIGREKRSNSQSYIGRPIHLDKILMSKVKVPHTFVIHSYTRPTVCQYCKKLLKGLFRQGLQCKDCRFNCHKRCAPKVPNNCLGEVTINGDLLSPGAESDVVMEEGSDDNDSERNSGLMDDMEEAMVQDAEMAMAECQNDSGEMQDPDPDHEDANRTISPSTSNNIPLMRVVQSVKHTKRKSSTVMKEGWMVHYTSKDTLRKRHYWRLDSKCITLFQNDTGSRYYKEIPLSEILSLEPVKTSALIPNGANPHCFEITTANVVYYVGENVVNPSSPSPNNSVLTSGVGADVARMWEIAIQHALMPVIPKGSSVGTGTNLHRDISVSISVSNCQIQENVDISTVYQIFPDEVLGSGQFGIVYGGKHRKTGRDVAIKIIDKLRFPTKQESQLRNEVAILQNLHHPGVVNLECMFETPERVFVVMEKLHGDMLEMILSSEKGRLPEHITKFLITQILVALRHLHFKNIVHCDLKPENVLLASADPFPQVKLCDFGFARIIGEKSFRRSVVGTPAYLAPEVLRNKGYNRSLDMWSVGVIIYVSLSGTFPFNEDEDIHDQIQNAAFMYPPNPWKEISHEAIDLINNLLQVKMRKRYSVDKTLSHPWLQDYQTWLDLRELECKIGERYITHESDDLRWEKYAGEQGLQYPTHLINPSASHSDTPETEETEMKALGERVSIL
Briefly: Inhibition of PKD1 by TR-FRET assay. In a few lines:
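Full-length wild-type PKD1 expressed and purified from Sf9 cells, 0.2 μg/mL, in 35 mM Tris-HCl pH 7.5, 5 mM MgCl2, 0.02% Tween-20, 20 μM ATP, 1 mM DTT. Reaction started with 2 μM biotinylated syntide-2 and run 50 min at room temperature. Stopped with EDTA plus europium anti-rabbit IgG, anti-phospho-syntide-2 antibody and streptavidin-APC. LANCE TR-FRET 665/615 ratio read after 1 h. 11-point curves in triplicate gave IC50.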

Data set [4] has as its target T2, Serine/threonine-protein kinase D1. Briefly: Inhibition of PKD1 assessed as inhibition of HDAC5 neuclear export. Put shortly:
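Neonatal rat ventricular myocytes infected with adenovirus encoding GFP-HDAC5 and plated on gelatin-coated wells. Cells exposed to compound and stimulated with PGF2α for 2 h, then fixed. Cytoplasmic versus nuclear GFP intensity quantified by high-content imaging.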

Data set [5] concerns the target Calcium/calmodulin-dependent protein kinase type II subunit delta (Homo sapiens) (UniProt Q13557). Briefly: Inhibition of human CaMK2delta. The settings on record: concentration not given here. Put shortly:
(§1)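 Selectivity screen run externally (Invitrogen SelectScreen). Percent inhibition measured at 1 μM compound, mean of 2 measurements.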

Data set [6] addresses T3, Protein kinase C epsilon type (Homo sapiens) (UniProt Q02156).
T3 sequence (whole entry): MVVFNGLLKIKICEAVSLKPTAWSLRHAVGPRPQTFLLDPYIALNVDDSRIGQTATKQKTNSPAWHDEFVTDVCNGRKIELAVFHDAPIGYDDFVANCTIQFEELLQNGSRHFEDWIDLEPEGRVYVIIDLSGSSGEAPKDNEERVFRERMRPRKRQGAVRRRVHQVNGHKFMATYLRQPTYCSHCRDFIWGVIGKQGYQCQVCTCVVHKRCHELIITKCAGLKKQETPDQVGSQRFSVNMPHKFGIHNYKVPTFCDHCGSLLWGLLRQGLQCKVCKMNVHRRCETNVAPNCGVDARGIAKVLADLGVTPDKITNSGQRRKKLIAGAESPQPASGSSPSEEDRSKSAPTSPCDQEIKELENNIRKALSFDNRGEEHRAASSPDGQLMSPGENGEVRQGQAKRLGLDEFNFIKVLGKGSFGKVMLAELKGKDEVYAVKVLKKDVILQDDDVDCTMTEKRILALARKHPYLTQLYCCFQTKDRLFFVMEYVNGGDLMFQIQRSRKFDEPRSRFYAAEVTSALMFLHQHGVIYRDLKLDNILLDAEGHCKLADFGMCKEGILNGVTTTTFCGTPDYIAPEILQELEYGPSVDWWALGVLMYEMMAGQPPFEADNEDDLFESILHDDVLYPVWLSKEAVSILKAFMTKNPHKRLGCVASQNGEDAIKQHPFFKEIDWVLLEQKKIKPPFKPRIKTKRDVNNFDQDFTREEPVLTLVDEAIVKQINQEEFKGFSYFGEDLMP
Briefly: Inhibition of PKCepsilon. The note with it: concentration not given here.

In data set [7] the target is Protein kinase C delta type (Homo sapiens) (UniProt Q05655). Briefly: Inhibition of human PKCdelta. The settings on record: concentration not given here. Put shortly: as §1
Sequence of Protein kinase C delta type (Homo sapiens) (Q05655 whole entry, looked up): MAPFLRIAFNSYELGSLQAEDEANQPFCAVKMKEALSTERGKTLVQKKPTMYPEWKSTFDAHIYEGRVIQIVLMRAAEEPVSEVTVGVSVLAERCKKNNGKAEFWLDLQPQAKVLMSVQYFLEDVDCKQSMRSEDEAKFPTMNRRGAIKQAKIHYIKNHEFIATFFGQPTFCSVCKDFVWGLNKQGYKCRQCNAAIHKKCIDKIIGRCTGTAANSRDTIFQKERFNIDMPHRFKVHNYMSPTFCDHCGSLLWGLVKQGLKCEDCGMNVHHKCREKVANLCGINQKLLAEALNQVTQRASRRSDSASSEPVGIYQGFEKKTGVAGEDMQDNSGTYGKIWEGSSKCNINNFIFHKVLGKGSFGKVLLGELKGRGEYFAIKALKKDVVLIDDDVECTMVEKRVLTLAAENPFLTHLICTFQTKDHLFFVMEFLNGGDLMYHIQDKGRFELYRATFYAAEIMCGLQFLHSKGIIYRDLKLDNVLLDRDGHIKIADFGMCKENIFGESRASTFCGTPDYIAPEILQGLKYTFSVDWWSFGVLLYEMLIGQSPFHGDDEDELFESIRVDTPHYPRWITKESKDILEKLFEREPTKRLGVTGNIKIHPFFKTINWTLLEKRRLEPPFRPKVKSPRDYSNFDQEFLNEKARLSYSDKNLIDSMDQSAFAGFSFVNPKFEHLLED
Data set [8] can be described thus: AUC (0 to 8 hrs) in Sprague-Dawley rat at 5 mg/kg, po. More on the design: time < 8 hr, dose 5 mg/kg, route oral. The settings on record: plasma. The class given is ADME, organism-based.
In data set [9] the target is Calcium/calmodulin-dependent protein kinase type 1D (Homo sapiens) (UniProt Q8IU85). Briefly: Inhibition of CaMK1delta. The note with it: concentration not given here. In a few lines: as §1
Sequence of Calcium/calmodulin-dependent protein kinase type 1D (Homo sapiens) (Q8IU85 whole entry, looked up): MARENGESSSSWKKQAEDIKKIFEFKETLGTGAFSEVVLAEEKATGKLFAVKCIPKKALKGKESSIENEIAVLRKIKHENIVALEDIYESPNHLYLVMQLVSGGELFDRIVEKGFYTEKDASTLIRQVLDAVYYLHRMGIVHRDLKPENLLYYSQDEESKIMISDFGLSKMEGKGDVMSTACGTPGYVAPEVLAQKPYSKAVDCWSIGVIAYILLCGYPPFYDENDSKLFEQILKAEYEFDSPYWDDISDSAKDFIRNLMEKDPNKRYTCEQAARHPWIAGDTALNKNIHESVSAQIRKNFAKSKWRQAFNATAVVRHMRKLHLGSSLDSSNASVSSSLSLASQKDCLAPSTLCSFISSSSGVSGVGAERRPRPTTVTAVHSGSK
Data set [10] addresses Serine/threonine-protein kinase MARK1 (Homo sapiens) (UniProt Q9P0L2). Briefly: Inhibition of human MARK1. The note with it: concentration not given here. Put shortly: as §1
The nature of data set [11]: Half life in rats after 2 mg/kg intravenous dose. The class given is ADME, organism-based. Set-up: dose 2 mg/kg, route intravenous. The settings on record: Sprague-Dawley, rat, in vivo. In a few lines: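 Rats dosed iv 2 mg/kg (n = 2) or po 5 mg/kg (n = 3) in 10% NMP, 10% Cremophor, 80% pH 4.63 buffer. PK parameters derived from iv dosing, reported as mean ± SD.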

For data set [12], the target named is T4, Calcium/calmodulin-dependent protein kinase type IV (Homo sapiens) (UniProt Q16566).
T4 sequence (whole entry): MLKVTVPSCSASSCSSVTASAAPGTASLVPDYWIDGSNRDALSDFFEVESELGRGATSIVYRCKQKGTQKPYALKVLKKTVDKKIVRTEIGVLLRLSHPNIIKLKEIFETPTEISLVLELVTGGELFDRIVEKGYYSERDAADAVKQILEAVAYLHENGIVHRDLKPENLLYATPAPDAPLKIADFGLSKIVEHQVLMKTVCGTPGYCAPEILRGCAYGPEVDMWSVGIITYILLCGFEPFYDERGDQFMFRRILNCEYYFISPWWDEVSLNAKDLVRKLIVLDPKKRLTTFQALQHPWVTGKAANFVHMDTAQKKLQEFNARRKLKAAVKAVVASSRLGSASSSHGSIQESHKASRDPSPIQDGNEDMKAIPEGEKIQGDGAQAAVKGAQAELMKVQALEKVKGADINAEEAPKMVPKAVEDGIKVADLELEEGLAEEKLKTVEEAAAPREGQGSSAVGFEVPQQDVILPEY
Briefly: Inhibition of human CaMK4. The note with it: concentration not given here. In a few lines: as §1

For data set [13], the target named is G protein-coupled receptor kinase 5 (Homo sapiens) (UniProt P34947). Briefly: Inhibition of human GRK5. The settings on record: concentration not given here. In a few lines: as §1
Sequence of G protein-coupled receptor kinase 5 (Homo sapiens) (P34947 whole entry, looked up): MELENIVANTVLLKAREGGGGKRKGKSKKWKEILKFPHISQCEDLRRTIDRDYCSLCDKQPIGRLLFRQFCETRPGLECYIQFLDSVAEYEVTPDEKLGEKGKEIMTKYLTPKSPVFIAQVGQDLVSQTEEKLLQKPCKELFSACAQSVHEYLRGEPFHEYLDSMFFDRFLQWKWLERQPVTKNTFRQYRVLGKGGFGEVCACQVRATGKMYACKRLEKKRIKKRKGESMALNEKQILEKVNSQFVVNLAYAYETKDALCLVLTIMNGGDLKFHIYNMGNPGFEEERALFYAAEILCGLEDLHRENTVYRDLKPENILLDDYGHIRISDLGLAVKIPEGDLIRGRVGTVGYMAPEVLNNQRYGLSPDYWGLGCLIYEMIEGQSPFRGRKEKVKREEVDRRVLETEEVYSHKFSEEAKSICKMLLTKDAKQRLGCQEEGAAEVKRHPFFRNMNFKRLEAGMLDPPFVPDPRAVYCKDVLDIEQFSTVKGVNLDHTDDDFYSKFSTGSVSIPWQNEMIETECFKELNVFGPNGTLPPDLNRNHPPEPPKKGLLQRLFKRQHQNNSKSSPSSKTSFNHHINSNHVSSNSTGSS
For data set [14], the target named is Serine/threonine-protein kinase MARK2 (Homo sapiens) (UniProt Q7KZI7). Briefly: Inhibition of human MARK2. The note with it: concentration not given here. In a few lines: as §1
Sequence of Serine/threonine-protein kinase MARK2 (Homo sapiens) (Q7KZI7 whole entry): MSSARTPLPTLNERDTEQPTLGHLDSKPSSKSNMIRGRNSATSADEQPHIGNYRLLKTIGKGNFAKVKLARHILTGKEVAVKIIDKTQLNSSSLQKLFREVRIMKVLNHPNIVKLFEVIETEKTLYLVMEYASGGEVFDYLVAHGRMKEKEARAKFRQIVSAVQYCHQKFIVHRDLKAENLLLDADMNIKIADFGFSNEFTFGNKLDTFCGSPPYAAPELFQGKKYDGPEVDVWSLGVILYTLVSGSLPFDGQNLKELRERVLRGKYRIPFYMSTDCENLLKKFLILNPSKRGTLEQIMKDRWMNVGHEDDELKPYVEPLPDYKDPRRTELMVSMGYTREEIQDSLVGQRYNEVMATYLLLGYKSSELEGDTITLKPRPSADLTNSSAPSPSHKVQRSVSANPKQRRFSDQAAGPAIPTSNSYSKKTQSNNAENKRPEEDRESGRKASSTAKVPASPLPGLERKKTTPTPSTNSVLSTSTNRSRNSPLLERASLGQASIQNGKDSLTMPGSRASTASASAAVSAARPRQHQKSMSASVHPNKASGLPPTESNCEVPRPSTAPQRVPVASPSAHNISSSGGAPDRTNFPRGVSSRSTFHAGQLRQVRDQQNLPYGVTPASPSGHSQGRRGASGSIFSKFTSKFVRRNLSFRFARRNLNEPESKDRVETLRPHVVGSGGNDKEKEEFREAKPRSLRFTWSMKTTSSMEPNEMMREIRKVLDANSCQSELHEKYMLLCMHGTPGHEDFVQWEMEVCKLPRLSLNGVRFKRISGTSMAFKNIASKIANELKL

Sequence of Serine/threonine-protein kinase MARK1 (Homo sapiens) (Q9P0L2 whole entry, looked up): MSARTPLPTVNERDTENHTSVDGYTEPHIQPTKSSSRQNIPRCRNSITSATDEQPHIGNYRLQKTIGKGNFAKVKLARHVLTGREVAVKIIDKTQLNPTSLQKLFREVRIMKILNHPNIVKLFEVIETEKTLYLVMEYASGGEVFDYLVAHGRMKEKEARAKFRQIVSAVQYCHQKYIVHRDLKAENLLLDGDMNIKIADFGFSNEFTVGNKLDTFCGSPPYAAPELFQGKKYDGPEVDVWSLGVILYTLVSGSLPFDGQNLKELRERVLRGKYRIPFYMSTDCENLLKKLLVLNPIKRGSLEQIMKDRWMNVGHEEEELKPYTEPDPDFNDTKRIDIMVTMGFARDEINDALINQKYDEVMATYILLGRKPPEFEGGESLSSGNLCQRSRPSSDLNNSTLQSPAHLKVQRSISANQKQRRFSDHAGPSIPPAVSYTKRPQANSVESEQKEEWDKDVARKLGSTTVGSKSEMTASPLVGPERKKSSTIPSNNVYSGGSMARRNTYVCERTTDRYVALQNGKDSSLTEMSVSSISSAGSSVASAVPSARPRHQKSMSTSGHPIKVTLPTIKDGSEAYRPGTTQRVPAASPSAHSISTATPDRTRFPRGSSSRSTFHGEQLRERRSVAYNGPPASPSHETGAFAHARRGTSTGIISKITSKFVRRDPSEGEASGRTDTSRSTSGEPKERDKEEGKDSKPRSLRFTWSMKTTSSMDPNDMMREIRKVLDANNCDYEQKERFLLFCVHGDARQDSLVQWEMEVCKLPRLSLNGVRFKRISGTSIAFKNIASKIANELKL
Sequence of Calcium/calmodulin-dependent protein kinase type II subunit delta (Homo sapiens) (Q13557 whole entry): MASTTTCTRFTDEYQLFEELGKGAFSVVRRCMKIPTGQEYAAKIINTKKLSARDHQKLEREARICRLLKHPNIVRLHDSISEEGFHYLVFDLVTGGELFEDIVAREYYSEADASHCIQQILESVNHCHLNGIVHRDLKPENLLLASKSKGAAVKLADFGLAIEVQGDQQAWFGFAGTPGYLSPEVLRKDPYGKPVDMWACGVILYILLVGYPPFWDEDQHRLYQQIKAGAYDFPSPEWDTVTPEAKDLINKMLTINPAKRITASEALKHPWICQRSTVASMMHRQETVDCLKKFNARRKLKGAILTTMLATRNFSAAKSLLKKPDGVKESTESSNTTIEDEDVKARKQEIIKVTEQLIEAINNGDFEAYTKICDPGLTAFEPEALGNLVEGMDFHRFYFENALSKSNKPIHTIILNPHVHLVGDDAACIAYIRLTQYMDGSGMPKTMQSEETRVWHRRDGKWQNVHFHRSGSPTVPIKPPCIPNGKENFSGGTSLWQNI

As for `N#Cc1cc(-c2ccnc(NC3CCCCC3)c2)nc(N2CCNCC2)c1`, the Ratio in data set [1] came to 0.44. In addition, the IC50 in [2] came out at 130 nM; in data set [3] it was 18 nM. Moreover, in data set [4], the EC50 came out at 66 nM.

Regarding `c1cc2c(N3CCNCC3)nc(-c3ccnc(NC4CCCCC4)c3)cc2cn1`, the inhibition in data set [5] stood at 80%; in [6] it was 34%; in data set [7] it was 51%; in data set [9], 11%; in data set [10], 82%; in data set [12] it was 1%. For the same compound, the figures for the inhibition in data set [13] and in [14] were 5% and 83%, respectively. The same compound had an AUC(0-t) at 8 h in [8] of 0.19 µM·h. Further, in data set [11], the half-life was 5.2 h.
